In ChEMBL document CHEMBL1128362, “Structure-activity relationships of 9-alkyladenine and ribose-modified adenosine derivatives at rat A3 adenosine receptors” (J Med Chem, 1995):
pKi: −log10 of the molar value. Values joined by “and” are separate entries in the source; they are usually repeats but may differ in a detail not shown here. Identical values can stand only once. Each block holds one compound with its values, some of them ahead of it. Active and inactive are the calls of the source. No cut-off for these calls is given here.

Columns and labels:
[1] = target: T1, Adenosine receptor A3 (Rattus norvegicus) (UniProt P28647); experiment: Ability to inhibit the adenylyl cyclase in CHO cells stably transfected with rat Adenosine A3 receptor at the concentration of 100 uM; type: cell-based
T1 sequence (whole entry): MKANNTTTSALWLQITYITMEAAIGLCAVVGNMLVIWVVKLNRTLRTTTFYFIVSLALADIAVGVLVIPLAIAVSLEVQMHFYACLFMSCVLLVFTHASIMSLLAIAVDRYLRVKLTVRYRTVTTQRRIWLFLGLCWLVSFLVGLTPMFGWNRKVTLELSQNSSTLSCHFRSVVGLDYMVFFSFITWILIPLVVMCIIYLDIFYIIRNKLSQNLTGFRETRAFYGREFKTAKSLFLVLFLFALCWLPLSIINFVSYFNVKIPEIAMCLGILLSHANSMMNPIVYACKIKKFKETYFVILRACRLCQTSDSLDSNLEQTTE
Method in brief: (§1)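 Adenylyl cyclase activity measured in membranes of CHO cells stably transfected with rat brain A3 receptor, following an earlier published method. […] Untransfected CHO cell membranes served as the control.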

[2] = target: Adenosine receptor A2a (Rattus norvegicus) (UniProt P30543); experiment: Binding affinity against Adenosine A2A receptor from rat brain; set-up: concentration or dose not given beside the values; details: concentration not given here
Method in brief: (§2)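 Rat A1 receptors came from cerebral cortical membranes with [3H]R-PIA, and rat A2a receptors came from striatal membranes with [3H]CGS 21680. Membranes were pretreated with adenosine deaminase (2 U/mL) for 30 min at 37 °C. Nonspecific binding was defined by 2-chloroadenosine at 10 µM (A1) and 200 µM (A2a).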

[3] = target: Adenosine receptors; A1 & A3 (Rattus norvegicus) (UniProt P25099+P28647); experiment: Ratio of the binding affinities against rat brain A1 and A3 receptors, KiA1/KiA3.
[4] = target: Adenosine receptor A2a and A3 (Rattus norvegicus) (UniProt P30543+P28647); experiment: Ratio of the binding affinities against rat brain A2a and A3 receptors, KiA2a/KiA3.
[5] = target: T1, Adenosine receptor A3 (Rattus norvegicus); experiment: Ratio of the concentration (100 uM) effecting adenylyl cyclase and binding affinity against rat brain A3 receptors.
Method in brief: (§3)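 This ratio is the adenylyl cyclase test concentration (20, 40 or 100 µM) divided by the A3 Ki. The Ki came from [125I]AB-MECA displacement in membranes of CHO cells expressing rat A3 receptor.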

[6] = target: T1, Adenosine receptor A3 (Rattus norvegicus); experiment: Ability to inhibit the adenylyl cyclase in CHO cells stably transfected with rat Adenosine A3 receptor at the concentration of 40(uM); type: cell-based; method in brief: as §1
[7] = target: T1, Adenosine receptor A3 (Rattus norvegicus); experiment: Ratio of the concentration (40 uM) effecting adenylyl cyclase and binding affinity against rat brain A3 receptors.; method in brief: as §3
[8] = target: T1, Adenosine receptor A3 (Rattus norvegicus); experiment: Agonist elicited inhibition of adenylyl cyclase via rat Adenosine A3 receptor in transfected CHO cells and effect on IB-MECA was determined from dose response curves at the concentration of 100(uM); type: functional, cell-based
Method in brief: (§4)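 CHO cell membranes stably transfected with rat A3 receptor were used to test for antagonism. Adenylyl cyclase inhibition was elicited by the A3 agonist IB-MECA across a dose-response curve, and test agent at 40 or 100 µM was checked for reversal of the agonist-induced inhibition. The cyclase measurement followed a previously described method.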

[9] = target: T1, Adenosine receptor A3 (Rattus norvegicus); experiment: Ability to inhibit the adenylyl cyclase in CHO cells stably transfected with rat Adenosine A3 receptor at the concentration of 20(uM); type: cell-based; method in brief: as §1
[10] = target: T1, Adenosine receptor A3 (Rattus norvegicus); experiment: Ratio of the concentration (20 uM) effecting adenylyl cyclase and binding affinity against rat brain A3 receptors; method in brief: as §3
[11] = target: Adenosine receptor A2a (Rattus norvegicus, UniProt P30543); experiment: Binding affinity against adenosine A2A receptor from rat brain.
[12] = target: T2, Adenosine receptor A3 (Rattus norvegicus, UniProt P28647); experiment: Binding affinity against adenosine A3 receptor (rat) stably expressed in CHO cell membranes.
T2 sequence (P28647 whole entry): T1 sequence (whole entry)
Method in brief: (§5)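 Rat brain A3 receptor was stably expressed in CHO cell membranes and labelled with [125I]AB-MECA at 0.3 nM final, in 50 mM Tris/10 mM MgCl2/1 mM EDTA, pH 8.26. Inhibitors were in DMSO, at no more than 2% final. Incubation was 1 h at 37 °C in duplicate, ended by filtration. Nonspecific binding was defined by 200 µM NECA.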

[13] = target: T3, Adenosine receptor A1 (Rattus norvegicus, UniProt P25099); experiment: Binding affinity against adenosine A1 receptor from rat brain.
T3 sequence (P25099 whole entry): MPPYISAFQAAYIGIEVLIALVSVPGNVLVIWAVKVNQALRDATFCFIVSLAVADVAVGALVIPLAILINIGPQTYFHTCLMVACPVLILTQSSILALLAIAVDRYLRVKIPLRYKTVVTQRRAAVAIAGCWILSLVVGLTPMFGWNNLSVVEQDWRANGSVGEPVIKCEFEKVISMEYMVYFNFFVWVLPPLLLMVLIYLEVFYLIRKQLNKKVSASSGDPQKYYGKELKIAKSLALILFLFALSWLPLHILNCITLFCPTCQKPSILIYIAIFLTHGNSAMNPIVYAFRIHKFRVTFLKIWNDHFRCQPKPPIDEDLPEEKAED

[14] = target: T1, Adenosine receptor A3 (Rattus norvegicus); details: CHO
[15] = target: T1, Adenosine receptor A3 (Rattus norvegicus); experiment: Inhibition of Adenosine A3 receptor from rat brain; details: concentration not given here; method in brief: as §5
[16] = target: T4, Adenosine receptor A1 (Rattus norvegicus) (UniProt P25099); experiment: Inhibition of Adenosine A1 receptor from rat brain.; details: concentration not given here; method in brief: as §2
T4 sequence (whole entry): T3 sequence (P25099 whole entry)

[17] = target: T1, Adenosine receptor A3 (Rattus norvegicus); details: CHO; remark: listed apart in the source
[18] = target: T1, Adenosine receptor A3 (Rattus norvegicus); details: CHO; remark: listed apart in the source
[19] = target: T1, Adenosine receptor A3 (Rattus norvegicus); experiment: Ability to inhibit the adenylyl cyclase in CHO cells stably transfected with rat Adenosine A3 receptor at the dose of 40(uM); type: cell-based; method in brief: as §1
[20] = target: T1, Adenosine receptor A3 (Rattus norvegicus); experiment: Ratio of the concentration (40 uM) effecting adenylyl cyclase and binding affinity against rat brain Adenosine A3 receptor; method in brief: as §3
[21] = target: T1, Adenosine receptor A3 (Rattus norvegicus); experiment: Agonist elicited inhibition of adenylyl cyclase via rat Adenosine A3 receptor in transfected CHO cells and effect on IB-MECA was determined from dose response curves at the concentration of 40(uM); type: functional, cell-based; method in brief: as §4

Chain of Adenosine receptor A2a (P30543 whole entry): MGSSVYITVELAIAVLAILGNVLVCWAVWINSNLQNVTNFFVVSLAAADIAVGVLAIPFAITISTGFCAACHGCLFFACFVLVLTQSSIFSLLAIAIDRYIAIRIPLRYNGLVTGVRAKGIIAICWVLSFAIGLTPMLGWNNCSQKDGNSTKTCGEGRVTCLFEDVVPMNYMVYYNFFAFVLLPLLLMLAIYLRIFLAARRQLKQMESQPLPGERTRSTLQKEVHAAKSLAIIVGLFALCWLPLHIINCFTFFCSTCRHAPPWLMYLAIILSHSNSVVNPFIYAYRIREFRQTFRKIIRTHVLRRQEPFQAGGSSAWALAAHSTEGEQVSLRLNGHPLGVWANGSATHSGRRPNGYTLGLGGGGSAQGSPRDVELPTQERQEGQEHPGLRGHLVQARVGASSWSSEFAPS
Chain of Adenosine receptor A2a (Rattus norvegicus) (P30543 whole entry): as above
Chain of Adenosine receptor A2a and A3 (Rattus norvegicus) (P30543 whole entry, looked up, one chain of several): as the sequence (P30543 whole entry) above

SMILES: CC(C)[Si]1(C(C)C)OC[C@H]2O[C@@H](n3cnc4c(NCc5cccc(I)c5)nc(Cl)nc43)[C@H](O)[C@@H]2O[Si](C(C)C)(C(C)C)O1
inhibition [1]: 8.7% | inhibition [2]: 18% | Ratio [3]: 5.1 | Ratio [4]: > 7 | Ratio [5]: 7.6

inhibition [6]: 35.2% | Ratio [7]: 1200 | Ratio [3]: 31 | Ratio [4]: 140 | Ratio [5]: 3000
SMILES: CNC(=O)[C@@H]1C[C@@H](O)[C@H](n2cnc3c(NCc4cccc(I)c4)nc(Cl)nc32)O1

inhibition [1]: 19.5% | Effect [8]: 0 | Ratio [3]: 6.3 | Ratio [4]: 5.5 | Ratio [5]: 330
SMILES: CSc1nc(NCc2cccc(I)c2)c2ncn(C)c2n1

Ratio [3]: 0.05 | Ratio [4]: 0.18
SMILES: Cn1cnc2c(NCc3cccc(I)c3)nc(NN)nc21

inhibition [1]: 27.8% | inhibition [9]: 25.7% and 18% | Ratio [10]: 3.3 | Ratio [3]: 0.067 | Ratio [4]: 4.7 | Ratio [5]: 17
SMILES: CNC(=O)[C@@H]1C[C@H](N=[N+]=[N-])[C@H](n2cnc3c(NCc4cccc(I)c4)nc(Cl)nc32)O1

inhibition [6]: 5.5% and 7.3% | pKi [11]: 4.10 | pKi [12]: 5.07 | Ratio [7]: 4.6 | Ratio [3]: 0.16 | Ratio [4]: 9.2 | pKi [13]: 5.87 | Effect [14]: 0
SMILES: CSc1nc(NCc2cccc(I)c2)c2ncn(C[C@H](O)CO)c2n1

inhibition [15]: 55% | inhibition [2]: 7% | inhibition [16]: 21%
SMILES: CNC(=O)C1OC(n2cnc3c(NC(=O)c4cccc(I)c4)nc(Cl)nc32)C(OC(=O)c2ccccc2)C1OC(=O)c1ccccc1 (stereo not drawn)

inhibition [1]: 44.4% | Effect [17]: inactive | Effect [18]: inactive
SMILES: CNC(=O)[C@H]1O[C@@H](n2cnc3c(NCc4cccc(I)c4)ncnc32)[C@H](O)[C@@H]1O

inhibition [15]: 30% | Ratio [3]: < 1 | Ratio [4]: < 1
SMILES: CCn1cnc2c(NC3CCCC3)ncnc21

Ratio [3]: 0.67 | Ratio [4]: 3.7
SMILES: CNc1nc(NCc2cccc(I)c2)c2ncn(C)c2n1

inhibition [19]: 19.7% | Ratio [20]: 28
SMILES: CS[C@H]1OC(n2cnc3c(N)ncnc32)[C@H](O)[C@@H]1O (stereo partly drawn)

inhibition [6]: 7.5% and 10.8% | Ratio [7]: 1.3 | Ratio [3]: 0.37 | Ratio [4]: 7.1 | Effect [21]: 0
SMILES: CNC(=O)[C@@H]1CC[C@H](n2cnc3c(NCc4ccccc4)nc(Cl)nc32)O1

Ratio [3]: 0.18 | Ratio [4]: 5.8
SMILES: CNC(=O)[C@@H]1C[C@@H](OS(C)(=O)=O)[C@H](n2cnc3c(NCc4cccc(I)c4)nc(Cl)nc32)O1

inhibition [6]: 0% | pKi [11]: 4.26 | pKi [12]: 5.22 | Ratio [3]: < 1 | Ratio [4]: < 1 | pKi [13]: 3.82
SMILES: CC(O)[C@@H]1O[C@@H](n2cnc3c(N)ncnc32)[C@H](O)[C@@H]1O (stereo partly drawn)

Ratio [3]: 0.37 | Ratio [4]: 0.24
SMILES: OCCn1cnc2c(NCc3cccc(I)c3)ncnc21

Ratio [3]: 0.0051 | Ratio [4]: 0.07
SMILES: Cn1cnc2c(NCc3cccc(I)c3)nc(Sc3ccncc3)nc21

inhibition [1]: 11.2% | pKi [11]: 4.01 | pKi [12]: 4.75 | Ratio [3]: 0.08 | Ratio [4]: 5.5 | pKi [13]: 5.85 | Ratio [5]: 5.6
SMILES: CNC(=O)[C@@H]1C[C@@H](F)[C@H](n2cnc3c(NCc4cccc(I)c4)nc(Cl)nc32)O1

inhibition [6]: 16.1% | pKi [12]: 4.85 | pKi [13]: 4.62
SMILES: Nc1nc(Cl)nc2c1ncn2[C@@H]1O[C@H](CO)[C@@H](O)[C@@H]1O

Ratio [3]: 0.0088 | Ratio [4]: 0.053
SMILES: Cn1cnc2c(NCc3cccc(I)c3)nc(Cl)nc21

inhibition [6]: 5.9% | inhibition [15]: 57% | inhibition [2]: 60% | Effect [21]: 0
SMILES: CCCCCC[C@@H]([C@@H](C)O)n1cnc2c(N)ncnc21

inhibition [9]: 12.7% | Ratio [10]: 320 | Ratio [3]: 12 | Ratio [4]: 250
SMILES: CNC(=O)[C@@H]1C[C@@H](OC(C)=O)[C@H](n2cnc3c(NCc4cccc(I)c4)nc(Cl)nc32)O1

Ratio [3]: 0.027 | Ratio [4]: 0.068
SMILES: COc1nc(NCc2cccc(I)c2)c2ncn(C)c2n1

Ratio [3]: 0.55 | Ratio [4]: 0.76
SMILES: OC[C@@H](O)Cn1cnc2c(NCc3cccc(I)c3)ncnc21

Ratio [3]: 0.032 | Ratio [4]: 0.1
SMILES: N#CCCCn1cnc2c(NCc3cccc(I)c3)ncnc21

Ratio [3]: 15 | Ratio [4]: 71 | Ratio [5]: 8200
SMILES: CNC(=O)[C@H]1O[C@@H](n2cnc3c(NCc4cccc(I)c4)nc(Cl)nc32)[C@@H]2OC(=S)O[C@@H]21

Ratio [3]: 0.14 | Ratio [4]: 0.08
SMILES: Cn1cnc2c(NCc3cccc(I)c3)nc(N)nc21

pKi [12]: 4.71 | inhibition [2]: 28.5% | Ratio [3]: 1.8 | Ratio [4]: > 1 | pKi [13]: 4.44
SMILES: CNC(=O)[C@H]1C[C@@H](n2cnc3c(NCc4cccc(I)c4)ncnc32)[C@H](O)[C@@H]1O

Ratio [3]: 0.12 | Ratio [4]: 0.046
SMILES: Cn1cnc2c(NCc3cccc(I)c3)ncnc21

inhibition [2]: 9% | inhibition [16]: 17%
SMILES: O=C(O)Cn1cnc2c(NCc3cccc(I)c3)ncnc21

pKi [11]: 4.96 | pKi [12]: 2.88 | Ratio [3]: 0.00041 | Ratio [4]: 0.0083
SMILES: Cn1cnc2c(NC3CCCC3)ncnc21

inhibition [2]: 2%
SMILES: CNC(=O)[C@@H]1C[C@H](N)[C@H](n2cnc3c(NCc4cccc(I)c4)nc(Cl)nc32)O1

Ratio [3]: 0.099 | Ratio [4]: 0.66
SMILES: CN(C)c1nc(NCc2cccc(I)c2)c2ncn(C)c2n1
